In ChEMBL document CHEMBL1129500, “Substituted 2,5'-Bi-1H-benzimidazoles: topoisomerase I inhibition and cytotoxicity” (J Med Chem, 1996):

How the values were obtained:
[1] = system: DNA topoisomerase 1 (Bos taurus); test: Effective concentration against Topoisomerase-I (purified from calf thymus gland) mediated DNA cleavage relative to Hoechst 33342
[2] = system: RPMI 8402; test: Cytotoxicity against human lymphoblast cell line RPMI 8402; type: functional, cell-based
Summary of the method: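 RPMI 8402 human lymphoblasts grown in suspension at 37 °C, 5% CO2, in RPMI with 10% heat-inactivated FBS, 2 mM L-glutamine, penicillin and streptomycin. Seeded at 2000 cells/well and exposed to drug continuously for 4 days. Viability read by MTT tetrazolium microtiter assay, giving IC50. Highest dose tested 25 µM.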

| Structure (SMILES) | REC [1] | IC50 [2] |
| --- | --- | --- |
| Cc1ccc(-c2nc3cc(-c4nc5cc(C#N)ccc5[nH]4)ccc3[nH]2)cc1 | 1 | 570 nM |
| NC(=O)c1ccc2[nH]c(-c3ccc4[nH]c(-c5ccc6ccccc6c5)nc4c3)nc2c1 | 100 | 740 nM |
| CN1CCN(c2ccc3[nH]c(-c4ccc5[nH]c(-c6cccc7ccccc67)nc5c4)nc3c2)CC1 | 20 | 330 nM |
| CN1CCN(c2ccc3[nH]c(-c4ccc5[nH]c(-c6ccc7ccccc7c6)nc5c4)nc3c2)CC1 | 10 | 110 nM |
| Cc1cccc(-c2nc3cc(-c4nc5cc(C#N)ccc5[nH]4)ccc3[nH]2)c1 | 100 | 860 nM |
| NC(=O)c1ccc2[nH]c(-c3ccc4[nH]c(-c5ccccc5)nc4c3)nc2c1 | 10 | > 25000 nM |
| CN1CCN(c2ccc3[nH]c(-c4ccc5[nH]c(-c6ccccc6)nc5c4)nc3c2)CC1 | 1 | 490 nM |
| Cc1ccc(-c2nc3cc(-c4nc5cc(C(N)=O)ccc5[nH]4)ccc3[nH]2)cc1 | 10 | > 25000 nM |
| Cc1cccc(-c2nc3cc(-c4nc5cc(C(N)=O)ccc5[nH]4)ccc3[nH]2)c1 | 100 | 8200 nM |
| Cc1ccccc1-c1nc2cc(-c3nc4cc(C#N)ccc4[nH]3)ccc2[nH]1 | > 100 | 1200 nM |
| Cc1cccc(-c2nc3cc(-c4nc5cc(N6CCN(C)CC6)ccc5[nH]4)ccc3[nH]2)c1 | 1 | 360 nM |
| N#Cc1ccc2[nH]c(-c3ccc4[nH]c(-c5ccc6ccccc6c5)nc4c3)nc2c1 | 10 | 130 nM |
| NC(=O)c1ccc2[nH]c(-c3ccc4[nH]c(-c5cccc6ccccc56)nc4c3)nc2c1 | 20 | 3700 nM |
| Cc1ccccc1-c1nc2cc(-c3nc4cc(C(N)=O)ccc4[nH]3)ccc2[nH]1 | 100 | 8200 nM |
| Cc1ccccc1-c1nc2cc(-c3nc4cc(N5CCN(C)CC5)ccc4[nH]3)ccc2[nH]1 | 10 | 590 nM |
| N#Cc1ccc2[nH]c(-c3ccc4[nH]c(-c5ccccc5)nc4c3)nc2c1 | > 100 | > 25000 nM |
| Cc1ccc(-c2nc3cc(-c4nc5cc(N6CCN(C)CC6)ccc5[nH]4)ccc3[nH]2)cc1 | 1 | 830 nM |
| N#Cc1ccc2[nH]c(-c3ccc4[nH]c(-c5cccc6ccccc56)nc4c3)nc2c1 | 10 | 650 nM |
